One series concerns Plasmodium falciparum. Description: Resistance index, ratio of IC50 for antiplasmodial activity against chloroquine-resistant Plasmodium falciparum K1 to IC50 for antiplasmodial activity against chloroquine-sensitive Plasmodium falciparum NF54. Format: functional. Put shortly:
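Asexual blood-stage P. falciparum K1 and NF54 kept in continuous culture (modified Trager–Jensen). Growth read by parasite lactate dehydrogenase assay (modified Makler). Ten 2-fold dilutions in complete medium, from 10 μg/ml to 20 ng/ml (or 1 μg/ml to 2 ng/ml). Chloroquine as reference. Triplicate on one occasion. IC50s from non-linear dose-response fit. RI = IC50 K1/IC50 NF54.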

Series [1] in a line: Selectivity index, ratio of IC50 for CHO cells to IC50 for antiplasmodial activity against chloroquine-sensitive Plasmodium falciparum NF54. It counts as toxicity. Conditions: hamster, CHO cells (cytotoxicity) versus Plasmodium falciparum NF54; read-out: Ratio IC50. Put shortly:
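CHO cytotoxicity measured by MTT colorimetric assay, using the antiplasmodial stock solutions. Six 10-fold dilutions in complete medium, 100 to 0.001 μg/ml, with emetine as reference. Triplicate on one occasion. IC50 from non-linear dose-response fit. NF54 IC50 came from the parasite lactate dehydrogenase assay. SI = IC50 CHO/IC50 NF54.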

Turning to `C=CCN1CCC(CNc2ccnc3ccccc23)C(C)(C)C1` (stereo not given), the “Ratio IC50” value with Plasmodium falciparum was found to be 0.3. Take `C=CCN1CCC(CNc2ccnc3cc(Cl)ccc23)C(C)(C)C1` (stereo not given): the “Ratio IC50” value in the series on Plasmodium falciparum was 1.7. On the same count and under the same terms, the figure for `c1ccc(C23CCN(C2)C(CNc2ccnc4ccccc24)C3)cc1` (mixture of isomers) is 1.5. `Clc1ccc2c(NCC3CC4(c5ccccc5)CCN3C4)ccnc2c1` (mixture of isomers): in the series with Plasmodium falciparum, the “Ratio IC50” value came out at 1.6. Take `Oc1cccc2ccc(CNCC3CC4(c5ccccc5)CCN3C4)nc12` (mixture of isomers): the “Ratio IC50” value with Plasmodium falciparum is recorded as 6.4. Same read-out and setting: the figure for `C=CCN1C[C@@H](OCc2ccccc2)[C@@H](CNCc2ccc3ccccc3n2)C(C)(C)C1` (relative stereo) is 1.8. Take `C=CCN1C[C@@H](OCc2ccccc2)[C@@H](CNc2ccnc3cc(Cl)ccc23)C(C)(C)C1` (relative stereo): in series [1], the selectivity ratio amounted to 10100. The “Ratio IC50” value in the series with Plasmodium falciparum was determined as 2.2. Regarding `C=CCN1C[C@@H](OCc2ccccc2)[C@@H](CNCc2ccnc3ccccc23)C(C)(C)C1` (relative stereo), the “Ratio IC50” value in the series with Plasmodium falciparum is 1.5. As to `C=CCN1C[C@@H](OCc2ccccc2)[C@@H](CNCc2cc3ccccc3nc2Cl)C(C)(C)C1` (relative stereo), the “Ratio IC50” value with Plasmodium falciparum came to 1.5.
